Reference: ChEMBL document CHEMBL3352788, “Characterization of selective exosite-binding inhibitors of matrix metalloproteinase 13 that prevent articular cartilage degradation in vitro” (J Med Chem, 2014)

Columns and labels:
Caspase-3 (Homo sapiens) = target: T1, Caspase-3 (Homo sapiens) (UniProt P42574); test: Inhibition of recombinant human caspase 3 using DEVDAA substrate at up to 20 uM after 3 hrs
T1 sequence (whole entry): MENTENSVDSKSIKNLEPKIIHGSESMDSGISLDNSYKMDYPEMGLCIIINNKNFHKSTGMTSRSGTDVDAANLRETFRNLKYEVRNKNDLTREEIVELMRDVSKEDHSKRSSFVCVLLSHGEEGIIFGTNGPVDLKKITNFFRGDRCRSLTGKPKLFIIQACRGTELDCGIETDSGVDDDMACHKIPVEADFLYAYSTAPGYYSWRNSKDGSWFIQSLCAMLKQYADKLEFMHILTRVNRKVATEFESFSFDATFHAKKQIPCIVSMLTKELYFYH
Method in brief: (§1)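 Outsourced microfluidic protease panel. Compound was preincubated with each protease for 30 min at 25 °C, then peptide substrate was added for 3 h at 25 °C and quenched with SDS/EDTA/iodoacetate. Substrate-to-product conversion was measured on LabChip. Compounds were tested singly in a 12-point 3-fold dilution series, top 20 μM (5 μM for two reference compounds).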

Caspase-6 (Homo sapiens) [1] = target: T2, Caspase-6 (Homo sapiens) (UniProt P55212); test: Inhibition of recombinant human caspase 6 using VEHDGG substrate at up to 20 uM after 3 hrs; method in brief: as §1
T2 sequence (whole entry): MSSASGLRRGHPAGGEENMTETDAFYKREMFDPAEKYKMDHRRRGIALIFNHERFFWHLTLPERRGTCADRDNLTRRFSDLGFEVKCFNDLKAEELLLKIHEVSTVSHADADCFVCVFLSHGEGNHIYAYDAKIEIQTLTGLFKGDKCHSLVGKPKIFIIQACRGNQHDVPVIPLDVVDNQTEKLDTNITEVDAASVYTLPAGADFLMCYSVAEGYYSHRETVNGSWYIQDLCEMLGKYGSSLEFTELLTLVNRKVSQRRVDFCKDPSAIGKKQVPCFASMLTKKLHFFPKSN

[2] = target: Prothrombin (Homo sapiens) (UniProt P00734); test: Inhibition of recombinant human thrombin using PRTLT substrate at up to 20 uM after 3 hrs
Method in brief: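 Each protease was preincubated 30 min at 25 °C with compound in its assay buffer. Peptide substrate was then added and the reaction ran 3 h at 25 °C before quenching with SDS/EDTA/iodoacetate. Substrate-to-product conversion (%) was read by microfluidic electrophoresis. Compounds were tested in singlicate as 12-point 3-fold dilutions from 20 μM to 0.1 nM. IC50 was taken as the concentration giving 50% of no-compound control activity.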

Caspase-5 (Homo sapiens) = target: T3, Caspase-5 (Homo sapiens) (UniProt P51878); test: Inhibition of recombinant human caspase 5 using LEHDGP substrate at up to 5 uM after 3 hrs; method in brief: as §1
T3 sequence (whole entry): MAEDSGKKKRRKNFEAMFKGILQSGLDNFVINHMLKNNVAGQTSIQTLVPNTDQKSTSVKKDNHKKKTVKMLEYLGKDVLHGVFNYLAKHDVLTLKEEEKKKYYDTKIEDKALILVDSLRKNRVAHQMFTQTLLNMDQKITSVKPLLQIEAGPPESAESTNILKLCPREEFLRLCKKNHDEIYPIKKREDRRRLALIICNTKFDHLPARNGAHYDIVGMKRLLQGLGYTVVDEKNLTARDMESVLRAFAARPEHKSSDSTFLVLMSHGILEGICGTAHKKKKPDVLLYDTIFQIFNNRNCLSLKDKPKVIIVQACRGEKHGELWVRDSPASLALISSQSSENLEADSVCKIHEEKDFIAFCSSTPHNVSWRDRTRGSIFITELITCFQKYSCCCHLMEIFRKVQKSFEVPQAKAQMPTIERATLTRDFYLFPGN

Caspase-6 (Homo sapiens) [3] = target: T2, Caspase-6 (Homo sapiens); test: Inhibition of recombinant human caspase 6 using VEHDGG substrate at up to 5 uM after 3 hrs; method in brief: as §1
Caspase-7 (Homo sapiens) = target: T4, Caspase-7 (Homo sapiens) (UniProt P55210); test: Inhibition of recombinant human caspase 7 using DEVDAA substrate at up to 5 uM after 3 hrs; method in brief: as §1
T4 sequence (whole entry): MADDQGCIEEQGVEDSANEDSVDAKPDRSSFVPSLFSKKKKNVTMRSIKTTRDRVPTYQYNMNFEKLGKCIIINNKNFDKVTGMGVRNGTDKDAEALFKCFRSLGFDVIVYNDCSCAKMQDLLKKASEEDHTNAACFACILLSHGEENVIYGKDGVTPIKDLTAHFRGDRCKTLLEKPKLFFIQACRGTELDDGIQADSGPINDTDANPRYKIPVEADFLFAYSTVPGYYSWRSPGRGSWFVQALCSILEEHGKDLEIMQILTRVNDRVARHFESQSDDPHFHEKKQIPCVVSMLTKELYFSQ

[4] = target: Procathepsin L (Homo sapiens) (UniProt P07711); test: Inhibition of recombinant human cathepsin L using GGALRAG substrate at up to 5 uM after 3 hrs
Method in brief: (§2)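 In this microfluidic protease panel, enzyme and compound were preincubated 30 min at 25 °C. The peptide substrate was added and the reaction was incubated 3 h at 25 °C, then quenched (SDS, EDTA, iodoacetate). Activity was read as % substrate converted to product. Dose–response was singlicate, 12-point 3-fold dilutions spanning 5 μM to 0.028 nM. IC50 was the concentration leaving 50% activity relative to no-compound control.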

[5] = target: Cathepsin S (Homo sapiens) (UniProt P25774); test: Inhibition of recombinant human cathepsin S using RTLTAK substrate at up to 5 uM after 3 hrs; method in brief: as §2
[6] = target: Coagulation factor X (Homo sapiens) (UniProt P00742); test: Inhibition of recombinant human factor 10a using ALPRTMFIQ substrate at up to 5 uM after 3 hrs; method in brief: as §2
[7] = target: Urokinase-type plasminogen activator (Homo sapiens) (UniProt P00749); test: Inhibition of recombinant human uPA using GRTSSVEP substrate at up to 5 uM after 3 hrs; method in brief: as §2
Liver = test: Half life in mouse liver microsomes by LC-MS/MS analysis; assay type: ADME
Method in brief: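 Compound at 1 μM with 1 mg/mL liver microsomes in 100 mM potassium phosphate pH 7.4 at 37 °C with shaking. Reaction started with 1 mM NADPH (final). Aliquots were taken at 0, 5, 10, 20, 40 and 60 min and quenched in acetonitrile. Parallel incubations without NADPH were run.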

Procathepsin L (Homo sapiens), sequence (P07711 114-333 limits assumed): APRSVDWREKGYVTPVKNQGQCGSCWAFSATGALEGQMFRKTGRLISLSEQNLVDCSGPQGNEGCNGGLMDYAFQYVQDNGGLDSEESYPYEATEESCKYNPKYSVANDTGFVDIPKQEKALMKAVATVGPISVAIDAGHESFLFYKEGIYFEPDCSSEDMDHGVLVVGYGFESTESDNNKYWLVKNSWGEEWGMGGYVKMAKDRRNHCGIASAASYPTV
Cathepsin S (Homo sapiens), sequence (P25774 115-331 limits assumed): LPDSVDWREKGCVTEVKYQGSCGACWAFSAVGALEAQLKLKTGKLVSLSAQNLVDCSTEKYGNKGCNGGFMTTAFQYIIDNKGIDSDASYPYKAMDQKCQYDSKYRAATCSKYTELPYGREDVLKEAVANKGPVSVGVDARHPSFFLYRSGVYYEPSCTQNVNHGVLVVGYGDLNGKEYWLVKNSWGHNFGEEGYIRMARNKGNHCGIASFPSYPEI
Coagulation factor X (Homo sapiens), sequence (P00742 41-179 limits assumed): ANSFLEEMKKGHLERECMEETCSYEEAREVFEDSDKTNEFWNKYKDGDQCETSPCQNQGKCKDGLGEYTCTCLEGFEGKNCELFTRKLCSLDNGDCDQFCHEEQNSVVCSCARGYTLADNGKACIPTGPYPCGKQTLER
Coagulation factor X (Homo sapiens), sequence (P00742 235-488 limits assumed): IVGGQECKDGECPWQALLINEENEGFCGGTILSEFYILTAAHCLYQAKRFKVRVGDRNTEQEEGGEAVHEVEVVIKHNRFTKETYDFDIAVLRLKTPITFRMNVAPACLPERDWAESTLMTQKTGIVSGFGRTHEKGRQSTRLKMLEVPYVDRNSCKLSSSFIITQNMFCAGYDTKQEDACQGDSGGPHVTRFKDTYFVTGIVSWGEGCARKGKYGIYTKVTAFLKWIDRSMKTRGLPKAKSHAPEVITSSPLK

inhibition (Caspase-5 (Homo sapiens)) [%] | inhibition (Caspase-6 (Homo sapiens) [3]) [%] | inhibition (Caspase-7 (Homo sapiens)) [%] | inhibition [4] [%] | inhibition [5] [%] | inhibition [6] [%] | inhibition [7] [%] | SMILES | inhibition (Caspase-3 (Homo sapiens)) [%] | inhibition (Caspase-6 (Homo sapiens) [1]) [%] | inhibition [2] [%] | t1/2 (Liver) [min]
< 10 | < 10 | < 10 | < 10 | < 10 | < 10 | < 10 | Cc1cc(CNC(=O)c2cc(C(=O)NCc3ccc(F)c(C)c3)ncn2)ccc1F |  |  |  | 
< 10 | < 10 | < 10 | < 10 | < 10 | < 10 | < 10 | Cn1c(=O)n(Cc2ccc(C(=O)O)cc2)c(=O)c2cc(C#CCc3ccccc3)ccc21 |  |  |  | 

Second part, the molecule before the results:

SMILES | inhibition (Caspase-5 (Homo sapiens)) [%] | inhibition (Caspase-6 (Homo sapiens) [3]) [%] | inhibition (Caspase-7 (Homo sapiens)) [%] | inhibition [4] [%] | inhibition [5] [%] | inhibition [6] [%] | inhibition [7] [%] | inhibition (Caspase-3 (Homo sapiens)) [%] | inhibition (Caspase-6 (Homo sapiens) [1]) [%] | inhibition [2] [%] | t1/2 (Liver) [min]
Cc1ccc(CSc2nc(O)c3c(n2)CCC3)cc1 |  |  |  |  |  |  |  | < 10 | < 10 | < 10 | 
COC(=O)c1ccc(CSc2nc3c(c(=O)[nH]2)CCC3)cc1 |  |  |  |  |  |  |  | < 10 | < 10 | < 10 | 2
Oc1nc(SCc2ccc(Cl)cc2)nc2c1CCC2 |  |  |  |  |  |  |  | < 10 | < 10 | < 10 | 1.3
